Experimental data: ChEMBL document CHEMBL2380310, “Discovery of 7-oxopyrazolo[1,5-a]pyrimidine-6-carboxamides as potent and selective CB(2) cannabinoid receptor inverse agonists” (J Med Chem, 2013)
pEC50, pKi: −log10 of the molar value. Active and inactive are the calls of the source. The rule behind the calls is not given here.

Assays:
[1] = target: T1, Cannabinoid receptor 2 (Homo sapiens, UniProt P34972); experiment: Inverse agonist activity at human CB2 receptor expressed in CHO cell membrane assessed as increase in forskolin-stimulated cAMP production at 1 uM by scintillation counting analysis relative to WIN55212-2
Summary of the method: (§1)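 Whole hCB₂ CHO cells (1 × 10⁶/assay) in HEPES-buffered saline with glucose, pH 7.4, preincubated 10 min at 37 °C with 0.5 mM Ro 20-1724. Compound at 1 or 10 μM with 1 μM forskolin. Stopped with cold 6% TCA, ether-extracted; cAMP measured by [³H]cAMP competition binding with adrenal binding protein. Expressed as % increase versus WIN 55,212-2 (set −100%); n = 4.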

[2] = target: T2, Cannabinoid receptor 1 (Homo sapiens, UniProt P21554); experiment: Displacement of [3H]CP-55940 from human CB1 receptor expressed in CHO cell membrane after 90 mins by scintillation counting analysis; type: cell membranes
Summary of the method: (§2)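 Membranes from CHO cells stably expressing human CB₁ (G418-maintained), suspended in 50 mM Tris-HCl, 0.5% BSA, 5 mM MgCl₂, 2.5 mM EDTA, pH 7.4. Displacement of 0.5 nM [³H]CP-55,940 by 1 nM–10 μM compound, 90 min, 30 °C. Filtration on GF/C, scintillation counting. Cheng-Prusoff Ki, LIGAND fitting; mean SEM, n = 4.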

[3] = target: Cannabinoid receptor 1 (Rattus norvegicus, UniProt P20272); experiment: Displacement of [3H]CP-55940 from Sprague-Dawley rat brain CB1 receptor after 90 mins by scintillation counting analysis
Summary of the method: (§3)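 Competition with [³H]CP-55,940 (1.0 nM stated in rat CB₁ section; 0.5 nM in general protocol) against 1 nM–10 μM compound, 90 min at 30 °C. GF/C filtration, scintillation counting. Ki via Cheng-Prusoff; mean SEM, n = 4.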

[4] = target: T1, Cannabinoid receptor 2; experiment: Displacement of [3H]CP-55940 from human CB2 receptor expressed in CHO cell membrane after 60 mins by scintillation counting analysis; type: cell membranes
Summary of the method: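 Human CB₂-expressing CHO cell membranes in 50 mM Tris-HCl, 0.5% BSA, 5 mM MgCl₂, 1 mM EDTA, pH 7.4. Binding of 0.5 nM [³H]CP-55,940 competed with 1 nM–10 μM compound for 60 min at 30 °C, then GF/C filtration and scintillation counting. Ki by Cheng-Prusoff from IC50; mean SEM of n = 4.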

[5] = target: T1, Cannabinoid receptor 2; experiment: Inverse agonist activity at human CB2 receptor expressed in CHO cell membrane assessed as increase in forskolin-stimulated cAMP production at 10 uM by scintillation counting analysis relative to WIN55212-2; summary of the method: as §1
[6] = species on record: Homo sapiens; experiment: Selectivity index, ratio of Ki for human CB1 receptor to Ki for human CB2 receptor
[7] = target: T3, Cannabinoid receptor 2 (Rattus norvegicus, UniProt Q9QZN9); experiment: Displacement of [3H]CP-55940 from Sprague-Dawley rat spleen CB2 receptor after 60 mins by scintillation counting analysis
T3 sequence (Q9QZN9 whole entry): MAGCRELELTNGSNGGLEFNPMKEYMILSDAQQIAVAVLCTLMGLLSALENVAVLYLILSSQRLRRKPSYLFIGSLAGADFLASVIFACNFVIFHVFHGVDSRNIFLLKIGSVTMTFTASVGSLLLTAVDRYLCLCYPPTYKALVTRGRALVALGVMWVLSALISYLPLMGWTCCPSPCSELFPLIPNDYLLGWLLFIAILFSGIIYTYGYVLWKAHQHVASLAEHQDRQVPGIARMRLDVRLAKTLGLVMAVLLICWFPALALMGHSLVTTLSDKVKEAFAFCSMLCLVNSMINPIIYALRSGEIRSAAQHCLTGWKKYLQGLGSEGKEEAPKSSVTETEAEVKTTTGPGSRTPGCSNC
Summary of the method: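 Competed against 0.5 nM [³H]CP-55,940 using 1 nM–10 μM compound for 60 min at 30 °C. Bound ligand collected on GF/C filters and counted. Ki from IC50 by Cheng-Prusoff; mean SEM of n = 4.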

[8] = target: T1, Cannabinoid receptor 2; experiment: Inverse agonist activity at human CB2 receptor expressed in CHO cell membrane assessed as increase in forskolin-stimulated cAMP production by scintillation counting analysis; type: functional, cell membranes
[9] = target: T2, Cannabinoid receptor 1; experiment: Displacement of [3H]CP-55940 from human CB1 receptor expressed in CHO cell membrane at > 10 uM after 90 mins by scintillation counting analysis; type: cell membranes; summary of the method: as §2
[10] = target: Cannabinoid receptor 1 (Rattus norvegicus) (UniProt P20272); experiment: Displacement of [3H]CP-55940 from Sprague-Dawley rat brain CB1 receptor at > 10 uM after 90 mins by scintillation counting analysis; summary of the method: as §3
[11] = target: T1, Cannabinoid receptor 2; experiment: Inverse agonist activity at human CB2 receptor expressed in CHO cell membrane assessed as increase in forskolin-stimulated cAMP production at 1 to 10 uM by scintillation counting analysis in presence of WIN55212-2

Cannabinoid receptor 1 (Rattus norvegicus, UniProt P20272), sequence (P20272 whole entry): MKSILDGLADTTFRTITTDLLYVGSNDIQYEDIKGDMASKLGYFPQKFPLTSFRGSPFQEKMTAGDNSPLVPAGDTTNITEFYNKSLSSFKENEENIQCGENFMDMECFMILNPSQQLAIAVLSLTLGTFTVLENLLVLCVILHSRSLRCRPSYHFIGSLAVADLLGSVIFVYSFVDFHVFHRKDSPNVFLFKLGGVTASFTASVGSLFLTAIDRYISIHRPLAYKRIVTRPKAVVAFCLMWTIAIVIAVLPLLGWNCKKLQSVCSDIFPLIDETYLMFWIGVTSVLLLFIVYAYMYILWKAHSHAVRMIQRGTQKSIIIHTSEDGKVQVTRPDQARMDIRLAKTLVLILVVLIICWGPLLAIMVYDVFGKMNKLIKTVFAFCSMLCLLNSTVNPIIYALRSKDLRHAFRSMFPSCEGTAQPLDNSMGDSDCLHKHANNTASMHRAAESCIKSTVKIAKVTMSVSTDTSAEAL
Cannabinoid receptor 1 (Rattus norvegicus), sequence (P20272 whole entry): as above
T1 sequence (P34972 whole entry): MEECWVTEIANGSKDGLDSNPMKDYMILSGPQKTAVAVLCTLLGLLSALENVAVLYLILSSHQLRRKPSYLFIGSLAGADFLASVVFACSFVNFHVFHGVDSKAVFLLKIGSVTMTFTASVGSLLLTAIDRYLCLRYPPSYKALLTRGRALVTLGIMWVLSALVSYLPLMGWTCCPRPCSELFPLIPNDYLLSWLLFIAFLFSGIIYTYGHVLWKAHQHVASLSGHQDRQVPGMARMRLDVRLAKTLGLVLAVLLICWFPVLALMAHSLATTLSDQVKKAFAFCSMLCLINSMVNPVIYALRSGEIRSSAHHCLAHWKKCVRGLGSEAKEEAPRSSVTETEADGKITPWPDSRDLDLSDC
T2 sequence (P21554 whole entry): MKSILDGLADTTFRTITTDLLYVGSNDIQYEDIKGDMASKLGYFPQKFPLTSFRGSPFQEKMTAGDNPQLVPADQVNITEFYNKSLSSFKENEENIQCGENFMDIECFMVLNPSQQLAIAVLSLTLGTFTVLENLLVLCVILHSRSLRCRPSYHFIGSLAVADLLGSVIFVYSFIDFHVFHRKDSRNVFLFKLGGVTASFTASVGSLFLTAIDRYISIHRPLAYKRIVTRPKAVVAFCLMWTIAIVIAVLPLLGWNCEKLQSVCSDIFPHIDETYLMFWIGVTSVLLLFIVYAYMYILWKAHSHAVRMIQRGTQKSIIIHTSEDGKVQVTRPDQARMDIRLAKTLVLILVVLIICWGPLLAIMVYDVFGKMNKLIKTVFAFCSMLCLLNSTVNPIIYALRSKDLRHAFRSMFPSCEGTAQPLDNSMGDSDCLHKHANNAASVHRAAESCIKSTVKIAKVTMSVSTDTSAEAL

Row | SMILES | Activity [1] [%] | pKi [2] | pKi [3] | pKi [4] | Activity [5] [%] | Ratio Ki [6] | pKi [7] | pEC50 [8] | Activity [9] [%] | Activity [10] [%] | Activity [11]
1 | CCCCCn1cc(C(=O)NC2CCCCCC2)c(=O)n2nc(C(C)(C)C)cc12 | 151 | 6.22 | 6.19 | 8.14 | 213 | 84 | 8.12 | 6.45 |  |  | 
2 | CCCCCn1cc(C(=O)NC23CC4CC(CC(C4)C2)C3)c(=O)n2nc(-c3ccccc3)cc12 | 163 | < 5.00 | < 5.00 | 8.59 | 195 | > 3910 | 8.56 | 6.71 | 43 | 40 | 
3 | CCCCCn1cc(C(=O)NC23CC4CC(CC(C4)C2)C3)c(=O)n2nc(-c3ccc(C)cc3)cc12 | 138 | < 5.00 | < 5.00 | 8.47 | 168 | > 2930 | 8.42 |  | 38 | 45 | 
4 | CCCCCn1cc(C(=O)NC2CCCCCC2)c(=O)n2nc(-c3ccccc3C)cc12 | 107 | < 5.00 | < 5.00 | 8.05 | 125 | > 1120 | 8.02 |  | 34 | 45 | 
5 | CCCCCn1cc(C(=O)NC2CCCCCC2)c(=O)n2nc(-c3ccc(C)cc3)cc12 | 81 | < 5.00 | < 5.00 | 7.99 | 107 | > 970 | 7.88 |  | 39 | 49 | 
6 | CCCCCn1cc(C(=O)NC2CCCCCC2)c(=O)n2nc(-c3ccco3)cc12 | 42 | < 5.00 | < 5.00 | 8.18 | 88 | > 1520 | 8.14 |  | 16 | 20 | 
7 | CCCCCn1cc(C(=O)NC23CC4CC(CC(C4)C2)C3)c(=O)n2nc(-c3ccccc3Cl)cc12 | 114 | < 5.00 | < 5.00 | 8.21 | 136 | > 1610 | 8.20 |  | 41 | 48 | 
8 | CCCCCn1cc(C(=O)NC23CC4CC(CC(C4)C2)C3)c(=O)n2nc(C)c(-c3ccc(OC)cc3)c12 | 36 | < 5.00 | < 5.00 | 6.46 | 60 | > 28 | 6.36 |  | 4 | 5 | 
9 | CCCCCn1cc(C(=O)NC2CCCCC2)c(=O)n2nc(-c3ccco3)cc12 | 73 | < 5.00 | < 5.00 | 8.02 | 103 | > 1050 | 7.98 |  | 21 | 30 | 
10 | CCCCCn1cc(C(=O)NC23CC4CC(CC(C4)C2)C3)c(=O)n2nc(CC)cc12 | 173 | 6.92 | 6.82 | 9.08 | 243 | 143 | 9.02 | 7.02 |  |  | Active
11 | CCCCCn1cc(C(=O)NC2CCCCC2)c(=O)n2nc(-c3ccc(Cl)cc3)cc12 | 79 | < 5.00 | < 5.00 | 7.26 | 94 | > 181 | 7.24 |  | 15 | 8 | 
12 | CCCCCn1cc(C(=O)NC2CCCCC2)c(=O)n2nc(-c3ccc(C)cc3)cc12 | 63 | < 5.00 | < 5.00 | 7.24 | 93 | > 175 | 7.21 |  | 20 | 25 | 
13 | CCCCCn1cc(C(=O)NC2CCCCC2)c(=O)n2nc(-c3ccccc3C)cc12 | 73 | < 5.00 | < 5.00 | 7.40 | 94 | > 250 | 7.32 |  | 16 | 30 | 
14 | CCCCCn1cc(C(=O)NC23CC4CC(CC(C4)C2)C3)c(=O)n2nc(-c3cc(C)cs3)cc12 | 71 | < 5.00 | < 5.00 | 7.82 | 97 | > 666 | 7.74 |  | 13 | 15 | 
